{"source": "paper PMC8212709", "about": "(Clinical and Translational Science, 2021)", "key": {"[1]": {"target": "BTK (Homo sapiens, UniProt Q06187)", "sequence (Q06187 whole entry)": "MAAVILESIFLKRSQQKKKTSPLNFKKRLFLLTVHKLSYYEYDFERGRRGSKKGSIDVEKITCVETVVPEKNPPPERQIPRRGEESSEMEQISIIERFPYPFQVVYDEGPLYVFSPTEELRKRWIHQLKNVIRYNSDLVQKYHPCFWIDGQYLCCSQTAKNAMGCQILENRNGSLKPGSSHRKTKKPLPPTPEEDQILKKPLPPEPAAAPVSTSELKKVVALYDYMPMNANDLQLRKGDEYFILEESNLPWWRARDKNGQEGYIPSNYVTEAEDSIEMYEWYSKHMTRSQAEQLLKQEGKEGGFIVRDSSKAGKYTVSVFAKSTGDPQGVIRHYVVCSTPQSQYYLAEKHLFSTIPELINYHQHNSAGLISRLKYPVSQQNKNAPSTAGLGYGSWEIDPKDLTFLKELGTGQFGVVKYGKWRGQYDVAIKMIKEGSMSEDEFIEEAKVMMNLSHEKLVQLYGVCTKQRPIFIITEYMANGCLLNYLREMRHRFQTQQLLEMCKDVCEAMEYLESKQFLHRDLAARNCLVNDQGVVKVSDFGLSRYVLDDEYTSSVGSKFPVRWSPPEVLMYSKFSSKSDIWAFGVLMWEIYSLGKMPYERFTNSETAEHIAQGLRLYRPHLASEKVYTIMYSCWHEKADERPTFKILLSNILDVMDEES", "experiment": "BTK occupancy assay in whole blood cell lysates", "assay_type": "in vivo", "procedure,_shortened": "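Healthy subjects in SRD cohorts 1–4 (6 test compound, 2 placebo per cohort) took a single oral dose (0.1 mg starting dose, given as solution) or placebo while fasted. Unoccupied BTK in whole-blood cell lysates was captured by a biotin-modified covalent probe of the test compound. Occupancy was computed per postdose time up to 96 h as 100 − [100 × (BTK concentration ÷ predose BTK concentration)].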"}, "[2]": {"settings": "dogs, nonclinical, no reference given, cited from earlier work"}, "[3]": {"settings": "rat, most sensitive toxicological species; nonclinical, no reference given; cited from earlier work"}}, "data": [{"smiles": "C=CC(=O)N1CC[C@H](Oc2nc(-c3n[nH]c(=O)[nH]3)cc3ccccc23)C1", "note": "[TAK‐020]", "values": [{"measurement": "duration of BTK occupancy > 70%", "setting": "[1]; SRD, 2.5‐mg and 4.4‐mg doses, longest duration investigated", "result": "> 96", "unit": "h"}, {"measurement": "BTK occupancy, maximum and sustained", "setting": "[1]; SRD, single doses ≥ 2.5 mg (2.5‐mg and 4.4‐mg), blood", "result": "> 70", "unit": "%"}, {"measurement": "duration of > 80% BTK occupancy", "setting": "[1]; single doses of 2.5 and 4.4 mg, postdose", "result": 72, "unit": "h"}, {"measurement": "BTK occupancy (%) of TAK‐020 binding sites", "setting": "[1]; single doses of 2.5 and 4.4 mg, up to 72 hours postdose", "result": "> 80", "unit": "%"}, {"measurement": "duration of BTK saturation", "setting": "[1]; single doses ≥2.5 mg", "result": "> 24", "unit": "h"}, {"measurement": "terminal disposition phase elimination half‐life (t1/2z)", "setting": "[2]; after oral administration", "result": "3.8 to 6.7", "unit": "h"}, {"measurement": "oral bioavailability", "setting": "[2]", "result": 8.17, "unit": "%"}, {"measurement": "no observed adverse effect level exposure limit (total AUC)", "setting": "[3]", "result": 63, "unit": "ng·h/mL"}]}]}
